Test results as given in ChEMBL document CHEMBL5532695, “4-Trifluoromethyl bithiazoles as broad-spectrum antimicrobial agents for virus-related bacterial infections or co-infections” (RSC Med Chem, 2024).
Values after ≈ are worked out from the molar mass of the structure shown.

Tests used:
[1] = tested on: rhinovirus A16; assay: Antiviral activity against 7 times rupintrivir passaged resistance model of Human rhinovirus 16 infected in human HeLa cells assessed as inhibition of viral replication; format: functional, organism-based; conditions: Rhinovirus A
Procedure, shortened: (§1)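 HeLa cells infected with RVA16 and serially passaged under compound, supernatants harvested at extensive CPE (3–6 dpi), clarified and titrated on HeLa; each passage used prior virus at MOI 0.01, drug concentration doubled when possible; after 7 passages RNA sequenced. Antiviral read-out: HeLa at 33 °C, 48 h, VP3 immunostaining with HRP secondary; EC50 from variable-slope sigmoidal fit.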

[2] = tested on: rhinovirus A16; assay: Antiviral activity against 7 times N-(4'-(Trifluoromethyl)-2-((3-(trifluoromethyl)phenyl)amino)-[4,5'-bithiazol]-2'-yl)benzamide passaged resistance model of Human rhinovirus 16 infected in human HeLa cells assessed as inhibition of viral replication; format: functional, organism-based; conditions: Rhinovirus A; procedure, shortened: as §1
[3] = tested on: rhinovirus A16; assay: microbe, parasite or virus in culture; conditions: Rhinovirus A, HeLa, 48 h
[4] = target: Phosphatidylinositol 4-kinase beta (Homo sapiens, UniProt Q9UBF8); assay: Inhibition of recombinant full length his tagged PI4KB (unknown origin) incubated for 10 mins in presence of ATP by ADP-glo kinase assay
[5] = Cytotoxicity against human HeLa cells assessed as reduction in cell viability by MTT assay; format: toxicity, cell-based
Procedure, shortened: (§2)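 MTT viability on HeLa or VeroE6 cells, run in parallel with the antiviral assays. CC50 from variable-slope sigmoidal dose–response regression.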

[6] = Cytotoxicity against african green monkey Vero E6 cells assessed as reduction in cell viability by MTT assay; format: toxicity, cell-based; conditions: chlorocebus sabaeus, Vero E6 cells (Vero C1008); procedure, shortened: as §2
[7] = tested on: Bacillus subtilis; assay: Antibacterial activity against Bacillus subtilis ATCC 6633 assessed as reduction in microbial growth measured after 18 hrs by CLSI based broth microdilution method; format: functional
Procedure, shortened: (§3)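 MIC by CLSI broth microdilution in Mueller–Hinton medium, triplicate. Inoculum 5 × 10^4 CFU per well. Compounds taken up in DMSO (50 mg mL−1 stock) and diluted in medium. Read after 18 h at 35 ± 2 °C.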

[8] = tested on: Bacillus subtilis; assay: Bactericidal activity against Bacillus subtilis ATCC 6633 assessed as reduction in microbial growth measured after 18 hrs by CLSI based broth microdilution method; format: functional
Procedure, shortened: (§4)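 MBC by CLSI broth microdilution in Mueller–Hinton medium, triplicate. Inoculum 5 × 10^4 CFU per well. Read after 18 h at 35 ± 2 °C.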

[9] = tested on: Enterococcus faecalis; assay: Antibacterial activity against Enterococcus faecalis ATCC 29212 assessed as reduction in microbial growth measured after 18 hrs by CLSI based broth microdilution method; format: functional; procedure, shortened: as §3
[10] = tested on: Enterococcus faecalis; assay: Bactericidal activity against Enterococcus faecalis ATCC 29212 assessed as reduction in microbial growth measured after 18 hrs by CLSI based broth microdilution method; format: functional; procedure, shortened: as §4
[11] = tested on: Streptococcus pyogenes; assay: Antibacterial activity against Streptococcus pyogenes ATCC 12344 assessed as reduction in microbial growth measured after 18 hrs by CLSI based broth microdilution method; format: functional; procedure, shortened: as §3
[12] = tested on: Streptococcus pyogenes; assay: Bactericidal activity against Streptococcus pyogenes ATCC 12344 assessed as reduction in microbial growth measured after 18 hrs by CLSI based broth microdilution method; format: functional; procedure, shortened: as §4
[13] = tested on: Staphylococcus aureus; assay: Antibacterial activity against Staphylococcus aureus ATCC 25923 assessed as reduction in microbial growth measured after 18 hrs by CLSI based broth microdilution method; format: functional; procedure, shortened: as §3
[14] = tested on: Staphylococcus aureus; assay: Bactericidal activity against Staphylococcus aureus ATCC 25923 assessed as reduction in microbial growth measured after 18 hrs by CLSI based broth microdilution method; format: functional; procedure, shortened: as §4
[15] = tested on: Escherichia coli; assay: Synergistic antibacterial activity against Escherichia coli CCUGT incubated for 18 to 24 hrs in presence of colistin by broth microdilution method; format: functional; conditions: time 18-24 hrs
[16] = tested on: Klebsiella pneumoniae; assay: Synergistic antibacterial activity against Klebsiella pneumoniae ATCC 13833 incubated for 18 to 24 hrs in presence of colistin by broth microdilution method; format: functional; conditions: time 18-24 hrs
[17] = tested on: Acinetobacter baumannii; assay: Synergistic antibacterial activity against Acinetobacter baumannii ATCC 17978 incubated for 18 to 24 hrs in presence of colistin by broth microdilution method; format: functional; conditions: time 18-24 hrs
[18] = tested on: Pseudomonas aeruginosa; assay: Synergistic antibacterial activity against Pseudomonas aeruginosa ATCC 27853 incubated for 18 to 24 hrs in presence of colistin by broth microdilution method; format: functional; conditions: time 18-24 hrs
[19] = tested on: Staphylococcus aureus; assay: Antibacterial activity against methicillin-resistant Staphylococcus aureus ATCC 43300 assessed as reduction in microbial growth measured after 18 hrs by CLSI based broth microdilution method; format: functional
Procedure, shortened: (§5)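 Gram-positive clinical isolates; compounds dissolved in DMSO (50 mg mL−1 stock) and diluted in medium; MIC by CLSI broth microdilution in Mueller–Hinton medium, inoculum 5 × 10^4 CFU per well, read after 18 h at 35 ± 2 °C; triplicate.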

[20] = tested on: Staphylococcus aureus; assay: Bactericidal activity against methicillin-resistant Staphylococcus aureus ATCC 43300 assessed as reduction in microbial growth measured after 18 hrs by CLSI based broth microdilution method; format: functional
[21] = tested on: Staphylococcus warneri; assay: Antibacterial activity against oxacillin-resistant Staphylococcus warneri SI-5/2011 assessed as reduction in microbial growth measured after 18 hrs by CLSI based broth microdilution method; format: functional; procedure, shortened: as §5
[22] = tested on: Staphylococcus warneri; assay: Bactericidal activity against oxacillin-resistant Staphylococcus warneri SI-5/2011 assessed as reduction in microbial growth measured after 18 hrs by CLSI based broth microdilution method; format: functional
[23] = tested on: Staphylococcus haemolyticus; assay: Antibacterial activity against oxacillin-resistant Staphylococcus haemolyticus SI-6/2011 assessed as reduction in microbial growth measured after 18 hrs by CLSI based broth microdilution method; format: functional; procedure, shortened: as §5
[24] = tested on: Staphylococcus haemolyticus; assay: Bactericidal activity against oxacillin-resistant Staphylococcus haemolyticus SI-6/2011 assessed as reduction in microbial growth measured after 18 hrs by CLSI based broth microdilution method; format: functional
[25] = tested on: Staphylococcus epidermidis; assay: Antibacterial activity against linezolid-resistant Staphylococcus epidermidis SI-1266 assessed as reduction in microbial growth measured after 18 hrs by CLSI based broth microdilution method; format: functional; procedure, shortened: as §5
[26] = tested on: Staphylococcus epidermidis; assay: Bactericidal activity against linezolid-resistant Staphylococcus epidermidis SI-1266 assessed as reduction in microbial growth measured after 18 hrs by CLSI based broth microdilution method; format: functional
[27] = tested on: Enterococcus faecium; assay: Antibacterial activity against Vancomycin/teicoplanin resistant Enterococcus faecium SI-759 assessed as reduction in microbial growth measured after 18 hrs by CLSI based broth microdilution method; format: functional; procedure, shortened: as §5
[28] = tested on: Enterococcus faecium; assay: Bactericidal activity against Vancomycin/teicoplanin resistant Enterococcus faecium SI-759 assessed as reduction in microbial growth measured after 18 hrs by CLSI based broth microdilution method; format: functional
[29] = tested on: Enterococcus faecium; assay: Antibacterial activity against Vancomycin resistant Enterococcus faecium SI-1831 assessed as reduction in microbial growth measured after 18 hrs by CLSI based broth microdilution method; format: functional; procedure, shortened: as §5
[30] = tested on: Enterococcus faecium; assay: Bactericidal activity against Vancomycin resistant Enterococcus faecium SI-1831 assessed as reduction in microbial growth measured after 18 hrs by CLSI based broth microdilution method; format: functional
[31] = tested on: Enterococcus faecium; assay: Antibacterial activity against Vancomycin resistant Enterococcus faecium SI-3856B assessed as reduction in microbial growth measured after 18 hrs by CLSI based broth microdilution method; format: functional; procedure, shortened: as §5
[32] = tested on: Enterococcus faecium; assay: Bactericidal activity against Vancomycin resistant Enterococcus faecium SI-3856B assessed as reduction in microbial growth measured after 18 hrs by CLSI based broth microdilution method; format: functional
[33] = tested on: Escherichia coli; assay: Synergistic antibacterial activity against colistin resistant mcr-positive Escherichia coli SI-63 incubated for 18 to 24 hrs in presence of colistin by broth microdilution method; format: functional; conditions: time 18-24 hrs
Procedure, shortened: (§6)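 Minimum antibacterial concentration (MAC) by broth microdilution in Mueller–Hinton medium with a fixed subinhibitory colistin concentration of 2 μg mL−1 against colistin-resistant Gram-negative clinical isolates; inoculum 5 × 10^4 CFU per well, 35 ± 2 °C; triplicate.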

[34] = tested on: Acinetobacter baumannii; assay: Synergistic antibacterial activity against colistin/carbapenem resistant MDR Acinetobacter baumannii N50 incubated for 18 to 24 hrs in presence of colistin by broth microdilution method; format: functional; conditions: time 18-24 hrs; procedure, shortened: as §6
[35] = tested on: Pseudomonas aeruginosa; assay: Synergistic antibacterial activity against colistin resistant MDR Pseudomonas aeruginosa SI-270 incubated for 18 to 24 hrs in presence of colistin by broth microdilution method; format: functional; conditions: time 18-24 hrs; procedure, shortened: as §6
[36] = tested on: enterovirus D68; assay: microbe, parasite or virus in culture; conditions: Enterovirus D, HeLa, 48 h
[37] = tested on: Zika virus; assay: microbe, parasite or virus in culture; conditions: Vero C1008, 72 h
[38] = tested on: Staphylococcus aureus; assay: Antibacterial activity against Staphylococcus aureus; format: functional

Sequence of Phosphatidylinositol 4-kinase beta (Q9UBF8 whole entry): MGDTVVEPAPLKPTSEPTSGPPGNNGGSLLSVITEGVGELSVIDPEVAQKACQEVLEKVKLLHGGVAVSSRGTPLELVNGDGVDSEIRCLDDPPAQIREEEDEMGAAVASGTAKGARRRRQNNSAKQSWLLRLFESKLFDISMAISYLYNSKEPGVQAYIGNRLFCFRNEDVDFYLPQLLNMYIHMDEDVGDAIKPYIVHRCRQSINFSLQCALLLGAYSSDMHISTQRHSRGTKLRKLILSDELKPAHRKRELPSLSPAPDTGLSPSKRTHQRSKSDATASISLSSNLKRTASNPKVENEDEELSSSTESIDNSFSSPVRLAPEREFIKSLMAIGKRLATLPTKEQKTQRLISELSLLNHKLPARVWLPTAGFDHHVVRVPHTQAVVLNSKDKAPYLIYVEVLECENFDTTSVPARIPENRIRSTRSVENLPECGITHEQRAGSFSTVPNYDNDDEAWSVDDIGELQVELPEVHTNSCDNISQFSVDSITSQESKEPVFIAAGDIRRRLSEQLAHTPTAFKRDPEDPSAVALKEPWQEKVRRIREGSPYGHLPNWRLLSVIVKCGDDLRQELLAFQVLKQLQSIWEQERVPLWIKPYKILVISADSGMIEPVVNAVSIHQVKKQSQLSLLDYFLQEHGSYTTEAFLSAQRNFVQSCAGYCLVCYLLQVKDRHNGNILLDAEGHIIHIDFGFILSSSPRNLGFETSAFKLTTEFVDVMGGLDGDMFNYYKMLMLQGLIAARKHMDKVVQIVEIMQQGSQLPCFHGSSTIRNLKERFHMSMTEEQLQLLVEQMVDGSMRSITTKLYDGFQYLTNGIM

CC(C)S(=O)(=O)n1c(N)nc2ccc(/C(=N/O)c3ccccc3)cc21 [ENVIROXIME] showed an EC50 [1] of 0.027 µM, an EC50 [2] of 0.027 µM and an EC50 [3] of 0.049 µM.
In the case of CC(C)(C)C(=O)Nc1nc(C(F)(F)F)c(-c2csc(Nc3cccc(C(F)(F)F)n3)n2)s1, the IC50 [4] is reported as “Not Active”, the CC50 [5] is reported as 31.8 µM and the CC50 [6] is reported as 46 µM. The MIC [7] was 8 µg/mL, the MBC [8] was 16 µg/mL and the MIC [9] was 8 µg/mL. It also gave an MBC [10] of 16 µg/mL, an MIC [11] of 8 µg/mL and an MBC [12] of 8 µg/mL. For the same compound, the MIC [13] was 32 µg/mL, the MBC [14] was over 32 µg/mL and the MAC [15] was 2 µg/mL. It also gave an MAC [16] of 2 µg/mL, an MAC [17] of 4 µg/mL and an MAC [18] of over 64 µg/mL. The MIC [19] was 16 µg/mL, the MBC [20] was over 64 µg/mL and the MIC [21] was over 64 µg/mL. For the same compound, the MBC [22] was over 64 µg/mL, the MIC [23] was over 64 µg/mL and the MBC [24] was over 64 µg/mL. It also gave an MIC [25] of over 64 µg/mL, an MBC [26] of over 64 µg/mL and an MIC [27] of 64 µg/mL. For the same compound, the MBC [28] was over 64 µg/mL, the MIC [29] was over 64 µg/mL and the MBC [30] was over 64 µg/mL. For the same compound, the MIC [31] was over 64 µg/mL, the MBC [32] was over 64 µg/mL and the MAC [33] was 1 µg/mL. For the same compound, the MAC [34] was 0.06 µg/mL, the MAC [35] was 64 µg/mL and the IC50 [3] was 9.02 µM. The IC50 [36] was 6.74 µM and the IC50 [37] was 6.9 µM.
In the case of CC(C)(C)C(=O)Nc1nc(C(F)(F)F)c(-c2csc(Nc3cccc(C(=O)O)c3)n2)s1, the MIC [38] is reported as 32 µg/mL (≈ 68 µM).
